The results in this text go back to ChEMBL document CHEMBL6087457, “Discovery of MDI-114215: A Potent and Selective LIMK Inhibitor To Treat Fragile X Syndrome” (J Med Chem, 2025).

Data set [1] has as its target LIM domain kinase 1 (Mus musculus) (UniProt P53668). The data set is described as follows: Ex vivo inhibition of LIMK in hippocampus of mouse assessed as reduction in p-cofilin level at 3 uM incubated for 30 mins by Western blot analysis. The class given is functional. The method, boiled down:
(§1)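 Acute hippocampal slices from P7–9 WT and Fmr1 KO mice, incubated with vehicle (DMSO) or 3 μM LIMK inhibitor. p-Cofilin and total cofilin measured by Western blot and expressed as a p-cofilin/cofilin ratio. n = 2–4 animals per group. Significance by one-way ANOVA with Dunnett's multiple comparisons test.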

The target is the same in data set [2]. The data set is described as follows: Ex vivo inhibition of LIMK in hippocampus of Fmr1 KO mouse model of FXS assessed as reduction in p-cofilin level at 3 uM incubated for 30 mins by Western blot analysis. The class given is functional. The method, boiled down:
as §1

For data set [3], the target named is Cytochrome P450 2D6 (Homo sapiens, UniProt P10635). The data set is described as follows: Inhibition of CYP2D6 (unknown origin). The class given is ADME, microsomes, Liver, Microsome.
Sequence of Cytochrome P450 2D6 (P10635 whole entry): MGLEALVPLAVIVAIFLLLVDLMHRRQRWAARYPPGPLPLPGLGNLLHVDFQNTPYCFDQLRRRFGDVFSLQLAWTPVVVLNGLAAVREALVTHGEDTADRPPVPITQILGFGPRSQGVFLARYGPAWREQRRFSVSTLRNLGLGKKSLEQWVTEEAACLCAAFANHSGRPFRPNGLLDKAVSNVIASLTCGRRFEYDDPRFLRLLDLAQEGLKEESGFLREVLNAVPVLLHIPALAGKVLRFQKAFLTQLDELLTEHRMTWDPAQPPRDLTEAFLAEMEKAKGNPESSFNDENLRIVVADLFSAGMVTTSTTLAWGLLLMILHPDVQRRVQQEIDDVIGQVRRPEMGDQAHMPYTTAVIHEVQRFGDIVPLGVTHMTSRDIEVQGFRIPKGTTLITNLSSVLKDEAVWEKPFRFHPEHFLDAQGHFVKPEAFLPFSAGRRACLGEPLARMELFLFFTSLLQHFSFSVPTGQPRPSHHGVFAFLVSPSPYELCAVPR
The target of data set [4] is T1, Cytochrome P450 1A2 (Homo sapiens, UniProt P05177).
T1 sequence (P05177 whole entry): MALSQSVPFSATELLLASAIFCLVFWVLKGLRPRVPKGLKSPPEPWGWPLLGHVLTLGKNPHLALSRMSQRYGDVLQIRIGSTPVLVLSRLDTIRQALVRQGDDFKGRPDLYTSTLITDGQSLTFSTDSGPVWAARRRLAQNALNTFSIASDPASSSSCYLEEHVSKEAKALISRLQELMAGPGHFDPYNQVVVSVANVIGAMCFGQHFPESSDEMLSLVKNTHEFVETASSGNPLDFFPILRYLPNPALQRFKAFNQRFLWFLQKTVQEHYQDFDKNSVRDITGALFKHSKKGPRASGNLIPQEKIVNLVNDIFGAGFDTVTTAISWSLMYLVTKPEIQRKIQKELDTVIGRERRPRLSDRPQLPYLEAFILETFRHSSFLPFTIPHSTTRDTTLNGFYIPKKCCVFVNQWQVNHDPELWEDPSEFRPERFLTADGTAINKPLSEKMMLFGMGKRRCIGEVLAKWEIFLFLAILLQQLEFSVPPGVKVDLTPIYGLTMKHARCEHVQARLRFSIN
The experiment in a line: Inhibition of CYP1A2 (unknown origin). The class given is ADME, microsomes, Liver, Microsome.

Data set [5] is described as follows: Drug concentration in plasma of CD-1 mouse at 30 mg/kg/day, ip treated daily for 28 days. The class given is ADME, organism-based. Conditions: time 28 day.
The nature of data set [6]: Toxicity in CD-1 mouse assessed as effect on food consumption at 30 mg/kg/day, ip treated daily for 28 days. The class given is organism-based. Conditions: in vivo, 672 h, time 28 day. The method, boiled down:
(§2)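 Male CD-1 mice, 6 weeks old at start, dosed with vehicle or 30 mg/kg/day i.p. once daily for 28 days, followed by a 2-week treatment-free recovery. Endpoints: body weight, food consumption, clinical signs, macro- and microscopic pathology, and organ weights (male sexual organs) after […] of dosing and after recovery. Data given as mean ± SEM.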

The nature of data set [7]: Toxicity in CD-1 mouse assessed as adverse macroscopic findings at 30 mg/kg/day, ip treated daily for 28 days. The class given is organism-based. Conditions: in vivo, 672 h, time 28 day. The method, boiled down:
as §2

Data set [8] is described as follows: Drug concentration in brain of CD-1 mouse at 30 mg/kg/day, ip treated daily for 28 days. The class given is ADME, organism-based. Conditions: time 28 day, read-out: Ct.
A short description of data set [9]: Toxicity in CD-1 mouse assessed as change in epididymis weight at 30 mg/kg/day, ip treated daily for 28 days. Conditions: in vivo, 672 h, time 28 day. The class given is organism-based. The method, boiled down:
as §2

Data set [10] in a line: Toxicity in CD-1 mouse assessed as adverse microscopic findings at 30 mg/kg/day, ip treated daily for 28 days. The class given is organism-based. Conditions: in vivo, 672 h, time 28 day. The method, boiled down:
as §2

Data set [11] in a line: Toxicity in CD-1 mouse assessed as change in seminal vesicle weight at 30 mg/kg/day, ip treated daily for 28 days. The class given is organism-based. Conditions: in vivo, 672 h, time 28 day. The method, boiled down: as §2
The nature of data set [12]: Toxicity in CD-1 mouse assessed as change in testis weight at 30 mg/kg/day, ip treated daily for 28 days. The class given is organism-based. Conditions: in vivo, 672 h, time 28 day. The method, boiled down: as §2
A short description of data set [13]: Toxicity in CD-1 mouse assessed as change in prostate weight at 30 mg/kg/day, ip treated daily for 28 days. Conditions: in vivo, 672 h, time 28 day. The class given is organism-based. The method, boiled down:
as §2

The nature of data set [14]: Toxicity in CD-1 mouse assessed as adverse clinical signs at 30 mg/kg/day, ip treated daily for 28 days. Conditions: in vivo, 672 h, time 28 day. The class given is organism-based. The method, boiled down: as §2
Data set [15] in a line: Toxicity in CD-1 mouse assessed as drug tolerance at 30 mg/kg/day, ip treated daily for 28 days. The class given is organism-based. Conditions: in vivo, 672 h, time 28 day. The method, boiled down: as §2
Data set [16] is described as follows: Toxicity in CD-1 mouse assessed as body weight change at 30 mg/kg/day, ip treated daily for 28 days. The class given is organism-based. Conditions: in vivo, 672 h, time 28 day. The method, boiled down:
as §2

Data set [17] in a line: Toxicity in CD-1 mouse assessed as inflammatory cell infiltration in epididymis at 30 mg/kg/day, ip treated daily for 28 days measured after 14 days of recovery period. The class given is organism-based. Conditions: in vivo, 672 h, time 28 day. The method, boiled down:
as §2

Data set [18] addresses Cytochrome P450 2C19 (Homo sapiens, UniProt P33261). The experiment in a line: Inhibition of CYP2C19 (unknown origin). The class given is ADME, microsomes, Liver, Microsome.

The source made the active and inactive calls. No cut-off for these calls is given here.

Sequence of LIM domain kinase 1 (Mus musculus) (P53668 whole entry, the tested form may be a part): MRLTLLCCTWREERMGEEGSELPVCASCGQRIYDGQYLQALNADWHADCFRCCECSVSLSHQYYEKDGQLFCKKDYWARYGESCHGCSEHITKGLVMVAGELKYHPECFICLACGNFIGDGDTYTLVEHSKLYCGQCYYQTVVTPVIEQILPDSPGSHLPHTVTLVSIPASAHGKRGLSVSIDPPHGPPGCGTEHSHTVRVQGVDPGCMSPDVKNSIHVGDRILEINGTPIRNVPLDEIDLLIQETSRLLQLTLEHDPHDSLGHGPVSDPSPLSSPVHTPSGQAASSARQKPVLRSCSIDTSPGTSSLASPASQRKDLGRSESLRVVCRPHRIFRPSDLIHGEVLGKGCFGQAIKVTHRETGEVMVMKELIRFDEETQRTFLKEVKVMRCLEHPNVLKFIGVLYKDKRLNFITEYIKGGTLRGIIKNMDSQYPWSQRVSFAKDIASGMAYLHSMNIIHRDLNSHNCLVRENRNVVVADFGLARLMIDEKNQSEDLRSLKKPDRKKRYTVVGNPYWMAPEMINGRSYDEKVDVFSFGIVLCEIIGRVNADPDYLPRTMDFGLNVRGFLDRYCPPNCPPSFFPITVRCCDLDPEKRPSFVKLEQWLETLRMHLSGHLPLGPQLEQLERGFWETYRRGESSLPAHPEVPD
Sequence of Cytochrome P450 2C19 (P33261 whole entry): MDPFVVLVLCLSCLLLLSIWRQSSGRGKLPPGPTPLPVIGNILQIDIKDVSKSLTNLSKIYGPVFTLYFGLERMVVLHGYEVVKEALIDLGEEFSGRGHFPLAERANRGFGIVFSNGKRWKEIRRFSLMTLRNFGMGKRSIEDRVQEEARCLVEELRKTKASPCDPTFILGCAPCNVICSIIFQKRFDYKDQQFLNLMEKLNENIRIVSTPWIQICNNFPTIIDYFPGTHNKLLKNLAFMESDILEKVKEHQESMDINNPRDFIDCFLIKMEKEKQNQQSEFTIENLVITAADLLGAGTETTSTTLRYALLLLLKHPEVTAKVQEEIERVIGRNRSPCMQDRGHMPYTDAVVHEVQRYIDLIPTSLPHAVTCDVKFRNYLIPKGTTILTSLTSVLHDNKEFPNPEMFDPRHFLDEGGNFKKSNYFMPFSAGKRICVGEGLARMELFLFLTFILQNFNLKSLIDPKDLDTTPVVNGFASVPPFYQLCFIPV

Turning to `CCn1c(=O)c(-c2ccc(Cl)cc2Cl)cc2cnc(Nc3ccc(N4CCNCC4)c(F)c3)nc21`, the inhibition result in [1] and in [2] was “Active” each time.

As for `O=C(c1ccc(S(=O)(=O)Nc2ccccc2)cc1)N(Cc1ccc(NCCO)cc1)CC1CC1`, the 50% inhibitory concentration (IC50) in [3] is above 25 µM; in data set [4], above 25 µM; in [18], 11 µM. Moreover, the concentration at 672 h came out at 903 nM in [5] and 62 nM in data set [8]. Further, the Activity result in [6], in [7], in data set [9], in [10], in data set [11] and in data set [12] was “Non-toxic” in each case. The Activity entry in data set [13], in [14], in data set [15], in [16] and in data set [17] was “Non-toxic” each time.

Regarding `Cc1c[nH]c2ncnc(-c3ccc(NC(=O)N(CCO)c4ccccc4)cc3)c12`, the inhibition result in data set [1] and in data set [2] was “Active” in each case.
